The list is not random: actives were taken first. Their share in the collection is about 2.7%.
MC4R ag barr = MC4R agonists recruiting beta-arrestin, primary screen, cell-based, luminescence, agonist arm of biased-ligand search; Melanocortin receptor 4 (Homo sapiens), P32245; U2OS MC4R beta-arrestin complementation; percent of melanotan II response, DMSO zero; activation, % at 8.9 µM; actives 0.98% (n = 360,000); AID 540308, 2011;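 active = activation above a per-plate cutoff, the mean activation of sample wells on that plate plus 3 SD, cut at about 8% in these data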
NR2E3 ag-1 = inhibitors of NR2E3-RetCOR corepressor binding, primary screen, NR2E3 agonist project, biochemical, TR-FRET, GST-NR2E3, biotin-RetCOR. inhibition of corepressor binding, % at 4.78 µM. actives 0.12% (n = 320,000). Photoreceptor-specific nuclear receptor (Homo sapiens), Q9Y5X4. AID 2300, 2010. 1536-well;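 active = percent inhibition above the cutoff of mean plus 3 SD of all tested compounds, set per screening campaign, cut at about 20% in these data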;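 also: 0% = DMSO wells and 100% = biotin wells as full block of FRET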
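Material: NR2E3–RetCOR corepressor complex | Quantity: 1.35 nM GST-tagged NR2E3 final | Schedule: 5 h at 4 °C | Replication: Singlicate compound wells | Reagent: RetCOR corepressor, biotinylated, 7 nM | Controls: Biotin wells as high control, 0.6% DMSO wells as low control | Signal: TR-FRET, Eu(K)-anti-GST donor, streptavidin-D2 acceptor, ex 340, em 617/671 nm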
MC4R antagonist = MC4R antagonists of cAMP signaling, primary screen, cell-based, TR-FRET, antagonist arm of biased-ligand search; Melanocortin receptor 4 (Homo sapiens), P32245; MC4R-expressing cells, MTII-stimulated cAMP, LANCE TR-FRET; inhibition, % at 6.5 µM; actives 0.48% (n = 360,000); AID 540295, 2011;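 active = inhibition above its plate's cutoff, the mean of tested wells on that plate plus 3 SD, cut at about 29% in these data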;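 also: 0% = Melanotan II alone and 100% = Melanotan II plus saturating MCL0020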
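System: U2OS cells stably expressing human melanocortin 4 receptor (MC4R). Reagent: Melanotan II challenge after compound preincubation. Doses: 6.5 µM. Times: 30-min compound, 1-h challenge, 1-h detection, room temperature. Measured by: TR-FRET with Eu-cAMP and labeled anti-cAMP, 671 nm. Replicates: singlicate.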
Rev-erbA mod = modulators of Rev-erb alpha DNA binding, primary screen, biochemical, FITC-DNA, fluorescence polarization, uHTS; Nuclear receptor subfamily 1 group D member 1 (Homo sapiens), P20393; Rev-erbα–FITC-DNA binding, 90 min; activity, % at 10 µM; actives 0.79% (n = 370,000);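 active = activity above about 14%, limit read from the data; passing the limit was not always enough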;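 also: 0% = DMSO wells with 35 nM protein and 100% = DMSO wells with 750 nM protein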
Target sequence (P20393 whole entry, looked up): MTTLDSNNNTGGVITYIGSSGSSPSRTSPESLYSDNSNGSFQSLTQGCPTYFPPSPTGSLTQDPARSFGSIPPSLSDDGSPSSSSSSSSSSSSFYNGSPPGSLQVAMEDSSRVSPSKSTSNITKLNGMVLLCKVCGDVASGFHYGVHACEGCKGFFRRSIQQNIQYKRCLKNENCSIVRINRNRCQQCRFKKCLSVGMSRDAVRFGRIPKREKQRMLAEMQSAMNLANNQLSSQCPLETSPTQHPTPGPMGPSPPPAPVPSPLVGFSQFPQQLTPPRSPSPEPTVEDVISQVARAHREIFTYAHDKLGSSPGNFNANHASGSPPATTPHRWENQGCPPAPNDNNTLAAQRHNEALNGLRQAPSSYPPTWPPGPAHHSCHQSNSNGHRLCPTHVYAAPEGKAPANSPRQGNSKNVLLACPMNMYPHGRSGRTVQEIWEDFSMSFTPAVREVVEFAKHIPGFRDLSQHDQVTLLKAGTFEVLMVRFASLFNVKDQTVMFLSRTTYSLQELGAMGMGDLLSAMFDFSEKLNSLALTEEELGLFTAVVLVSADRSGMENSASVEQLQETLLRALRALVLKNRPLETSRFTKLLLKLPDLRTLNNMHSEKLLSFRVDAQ
NR2E3 ag-2 = NR2E3 agonists in two-hybrid cells, primary screen, cell-based, luminescence, CHO-S, Gal4-NCOR/VP16-NR2E3; actives 0.35% (n = 360,000); AID 602229, 2012; inhibition of corepressor binding, % at 3.98 µM; luciferase; Photoreceptor-specific nuclear receptor (Homo sapiens), Q9Y5X4;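 active = inhibition above the mean of all tested compounds plus 3 SD, cut at about 70% in these data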;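 also: 0% = DMSO with NR2E3 transfected cells and 100% = cells lacking NR2E3 construct; higher means lower luciferase signal from less NR2E3 corepressor binding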
PG9 Ab binder = binders of HIV-1 gp120 antibody PG9, primary screen, biochemical, TR-FRET. HIV-1 gp120 / PG9 antibody interaction. TR-FRET gp120-PG9 antibody binding. inhibition, % at 6.7 µM. actives 0.43% (n = 360,000). AID 624416, 2012; in the data active = inhibition above about 8.5%
NR2E3 ag confirm = NR2E3 agonist confirmation in cells, cell-based, luminescence, CHO-S two-hybrid. shares compounds with NR2E3 ag-2. CHO-S mammalian two-hybrid NR2E3-NCOR, luciferase luminescence. inhibition, % at 3.98 µM. actives 51% (n = 2,300);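 active = average inhibition above a cutoff equal to the mean inhibition of all tested compounds plus one SD, cut at about 70% in these data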;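 also: 0% = DMSO in NR2E3 cells and 100% = DMSO in cells lacking NR2E3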
VP16 counter = GAL4-VP16 reporter modulators, confirmation, counter-screen for NR2E3 agonist project, cell-based, luminescence, CHO-S, high throughput; actives 29% (n = 2,300); inhibition, % at 3.98 µM; shares compounds with NR2E3 ag-2; AID 624379, 2012; CHO-S GAL4-VP16 luciferase reporter;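 active = mean inhibition above a cutoff equal to the average over all tested compounds plus one standard deviation, cut at about 70% in these data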;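 also: luciferase from a UAS reporter driven by GAL4-VP16 transactivation; 0% = DMSO with VP16-transfected cells and 100% = DMSO with cells lacking VP16; higher means less reporter light so more repression of VP16 activity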
* marks the source's active call; other numbers are inactive results; . = not tested or not shown.

SMILES | MC4R ag barr | NR2E3 ag-1 | MC4R antagonist | Rev-erbA mod | NR2E3 ag-2 | PG9 Ab binder | NR2E3 ag confirm | VP16 counter
COc1cc(/C=C/C(=O)O)cc(S(=O)(=O)Nc2cccc(SC)c2)c1OC | -1.4 | 0.8 | 13.1 | -9.6 | 3.7 | -1.6 | . | .
CCC[C@H]1[C@@H](NC(=O)c2ccc(Cl)cc2)CC[C@@]23CCCN2C(=O)CCC[C@@H]13 | . | . | . | -3.9 | . | . | . | .
O=C(CSC1=NS(=O)(=O)c2cc(Cl)ccc2N1)NCc1ccc(F)cc1 | -6.1 | 0.6 | 5.9 | -1.1 | 1.9 | -0.8 | . | .
O=C(COC(=O)c1nc(Cl)ccc1Cl)Nc1ccccc1OC(F)F | 1.6 | -0.1 | -4.5 | 3.9 | 7.3 | -1.1 | . | .
COc1ccc(-c2nsc3c(N4CCCCC4C)ncnc23)cc1 (centres undefined) | 4.0 | 6.0 | 6.6 | 5.3 | 93.6* | 1.3 | 84.2* | 71.6*
COc1ccc(NC(C)=O)cc1S(=O)(=O)Nc1ccc(OCc2ccccc2)cc1 | -1.7 | 0.3 | 0.9 | -5.7 | 72.6* | 0.2 | 77.5* | 57.5
Cc1ccccc1-n1c(SCC(N)=O)nc2sc(-c3ccccc3)cc2c1=O | -1.0 | -0.6 | 8.2 | 0.2 | -7.7 | 1.8 | . | .
O=C(Nc1nccs1)c1nc[nH]c1C(=O)N1CCc2ccccc2C1 | -0.8 | 2.0 | 5.5 | 0.2 | -21.4 | -2.8 | . | .
O=C(NCc1cccnc1)c1ccc(-c2ccc(F)c(F)c2)c2ccoc12 | -0.4 | . | 12.4 | 2.0 | 76.3* | -0.9 | 95.7* | 75.9*
Nc1nc2ccc(Cl)cc2cc1C(=O)NC1CC1 | . | . | . | 2.2 | 13.5 | 1.3 | . | .
O=C(Cn1c(=O)n(Cc2ccccc2)c(=O)c2ccccc21)NCc1ccco1 | 2.4 | 0.1 | 13.1 | -4.4 | -4.3 | 0.7 | . | .
CC(=O)Nc1ccc(-c2nnc(SCC(=O)n3c4c(c5ccccc53)CCCC4)n2C)cc1 | -0.5 | . | 2.9 | -8.7 | -17.7 | -0.6 | . | .
Cc1cccnc1Nc1nc(-c2ccccn2)cs1 | -4.4 | 3.6 | 3.2 | 4.6 | 77.2* | 0.9 | 99.8* | 2.5
COc1ccc(C(=O)N2CCN(c3ncnc4c(-c5ccccc5)nsc34)CC2)cc1 | 2.4 | . | 24.6 | 0.0 | -1.9 | -0.1 | . | .
Cc1ccc(OCC(=O)c2cc(C)n(Cc3cccs3)c2C)c([N+](=O)[O-])n1 | 0.9 | 1.3 | 17.6 | 2.2 | 84.0* | -0.4 | 92.9* | 87.7*
CCn1c2ccc(OC)cc2c2nc3ccccc3nc21 | . | -5.6 | . | 5.0 | . | -1.2 | . | .
CCc1nc(SCC(=O)NCC2CCCO2)c2oc3ccccc3c2n1 (centres undefined) | -0.3 | 1.5 | -1.1 | 1.2 | 10.3 | -3.5 | . | .
Nc1nonc1C(=O)NCCNCc1cc(Br)ccc1OCc1ccccc1F | -2.2 | 2.9 | 6.8 | -0.7 | 50.7 | -1.6 | 59.8 | 50.5
CCc1ccc(OC)c(S(=O)(=O)Nc2ccc(Cc3ccncc3)cc2)c1 | -1.0 | -1.4 | 8.2 | -5.0 | 98.7* | 0.4 | 85.9* | 73.8*
CCCCCOc1ccc(Br)cc1CSC(=N)N | 1.9 | . | -23.0 | -2.0 | 61.5 | -1.5 | 89.6* | 59.5

Screens (PubChem)
